# Rows were chosen to be rich in hits. Some 1.8% of all compounds tested hit in one or more screens of this group.
# APJ antag – antagonists of human APJ apelin receptor; P35414; CHO-K1 APJ beta-arrestin complementation, luminescence; inhibition, % at 20 µM; actives 0.32% (n = 330,000); AID 2521;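 active = inhibition above about 40% at 20 µM, limit read from the data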;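 note: cells challenged with 10 nM apelin-13 agonist together with compound; plate controls were apelin-13 plus DMSO wells for no effect and DMSO wells lacking apelin-13 for full effect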
# Beta2AR agonist – agonists of human beta-2 adrenergic receptor inducing internalization | P07550 | Am2.2-beta2AR cells, FAP receptor internalization, flow cytometry | response, % (no concentration beside the values) | actives 0.43% (n = 340,000);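 active = response above a set limit, near 3 SD of response in nonfluorescent compounds, cut at about 42% in these data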
# Target sequence (P07550 whole entry, looked up): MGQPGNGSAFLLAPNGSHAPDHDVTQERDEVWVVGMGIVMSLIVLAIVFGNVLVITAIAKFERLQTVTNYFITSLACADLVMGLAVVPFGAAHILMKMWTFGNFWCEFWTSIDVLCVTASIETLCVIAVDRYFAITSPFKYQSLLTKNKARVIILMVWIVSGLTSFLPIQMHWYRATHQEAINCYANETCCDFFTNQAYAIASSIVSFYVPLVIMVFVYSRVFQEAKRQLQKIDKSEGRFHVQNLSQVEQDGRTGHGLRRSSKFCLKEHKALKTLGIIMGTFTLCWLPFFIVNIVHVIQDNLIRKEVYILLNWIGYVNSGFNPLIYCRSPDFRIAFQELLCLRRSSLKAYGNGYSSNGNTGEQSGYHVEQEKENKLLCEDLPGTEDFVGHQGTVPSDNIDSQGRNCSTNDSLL
# APJ ag – activates the human apelin receptor APJ. P35414. CHO-K1 APJ PathHunter beta-arrestin, luminescence; 0% DMSO wells, 100% apelin. activation, % at 20 µM. actives 0.11% (n = 330,000);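 active = activation more than six SD over the plate average, tested at 20 µM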;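 note: 0% = DMSO alone and 100% = apelin-13 at 10 nM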
#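 Incubation: overnight seeding, 90 min compound at 25 °C, 1 h detection; test system: PathHunter CHO-K1 APJ (AGTRL-1) beta-arrestin reporter cells; amount: 1000 cells/well; doses: one dose, 20 µM compound, 1% DMSO; measured by: beta-gal luminescence; measure: agonist-driven arrestin binding to APJ; benchmarks: negative DMSO alone, positive Apelin-13 at 10 nM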
# CXCR6 block – CXCR6 (human) receptor inhibition; CHO-K1 PathHunter CXCR6 beta-arrestin, luminescence; inhibition, % at 20 µM; O00574; actives 0.36% (n = 360,000); in the data active = inhibition above about 34%, passing the limit was not always enough;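 note: antagonist mode with CXCL16 agonist at 10 nM final; 0% = 10 nM CXCL16 with DMSO and 100% = unstimulated wells without agonist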
# EBI2 antag – antagonists of human EBI2 receptor | P32249 | EBI2 beta-arrestin recruitment, luminescence, 7a,25-OHC stimulated | inhibition, % at 5 µM | actives 0.81% (n = 360,000); in the data active = inhibition above about 38%;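 note: enzyme fragment complementation signal reports receptor beta-arrestin coupling in cells; 0% = agonist plus DMSO wells and 100% = wells without agonist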
# CCR6 antagonist – blocks CCL20-driven beta-arrestin recruitment at human CCR6. CHO-K1 CCR6 PathHunter beta-arrestin, luminescence, CCL20-stimulated. inhibition, % at 20 µM. actives 0.49% (n = 340,000);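 active = compounds whose inhibition of the agonist-driven luminescence signal at 20 µM reaches about 50%, limit read from the data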;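 note: cells stimulated with CCL20 at 14 nM final; plate controls were DMSO with CCL20 for no effect and DMSO without agonist for full effect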
# APJ ag conf – confirmation of human APJ apelin receptor agonists. CHO-K1 APJ PathHunter beta-arrestin, luminescence. activation, % at 20 µM. actives 10% (n = 310). shares compounds with APJ ag;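 active = activation above 40%, taking the highest of four retests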;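 note: plate controls were DMSO wells for no effect and apelin-13 at 10 nM for full effect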
# * = called active by the depositor; nt = not tested or not shown.
SMILES,APJ antag,Beta2AR agonist,APJ ag,CXCR6 block,EBI2 antag,CCR6 antagonist,APJ ag conf
CC1=NOC(=O)/C1=C\c1ccc(-c2cccc(Cl)c2)o1,-24,101*,15*,96*,-9,nt,16
CCc1nc2ccc(C(=O)NCc3ccc4c(c3)OCO4)cn2c1N(CC)Cc1cccc(Br)c1,nt,nt,nt,13,15,nt,nt
CC1=C(C(=O)OCc2ccccc2)C(c2cccc(F)c2)NC(=O)N1 (centres undefined),12,-5,19*,-22,0,-3,8
CCN(CC)S(=O)(=O)c1ccc(OCC(=O)NC(=O)Cc2ccccc2)c([N+](=O)[O-])c1,-137,-1,12*,-1,-8,2,26
COc1ccc(NC(=O)/C(C#N)=C/c2ccc(Sc3nncn3C)c([N+](=O)[O-])c2)cc1,-45,17,18*,0,-3,20,18
CN(Cc1ccccc1)C(=O)c1csc([C@@H]2C[C@H](O)[C@@H](CO)O2)n1,nt,nt,nt,-7,-6,nt,nt
CN(c1ccccc1)S(=O)(=O)c1cccc(NC(=O)c2cc(=O)c3ccccc3o2)c1,-10,6,12*,2,-13,-13,5
CCN(CC)CCNC(=O)c1ccc(NC(=O)c2cc(-c3ccco3)nc3ccccc23)cc1,-19,13,55*,4,5,7,2
Cc1ccc2nc(N(CCCN(C)C)C(=O)c3ccc(S(=O)(=O)N4CCc5ccccc5C4)cc3)sc2c1,-40,18,79*,-9,8,13,46*
Cc1cc(C)c2sc(N(CCCN(C)C)C(=O)c3ccc(S(=O)(=O)N4CCc5ccccc5C4)cc3)nc2c1,-9,51*,66*,-3,-3,nt,45*
Clc1ccc(-c2cn3cc(Br)ccc3n2)cc1Cl,-10,4,3,3,36,10,nt
COc1ccc(C(=O)O/N=C(\N)c2ccccc2Cl)cc1OC,-40,6,11*,-18,-12,-15,39
COc1ccc([N+](=O)[O-])cc1C(=O)Nc1ccc(Cc2ccncc2)cc1,8,-3,16*,-2,6,7,12
Cc1ccc2c(=O)c(CN3CCCCCC3)c(C)[nH]c2c1C,13,-5,25*,1,-4,1,34
Cc1ccc(S(=O)(=O)N(C)C[C@@H]2OCc3cnnn3CCCC(=O)N([C@@H](C)CO)C[C@H]2C)cc1,nt,nt,nt,-2,-3,nt,nt
CC(=O)Nc1ccc(Nc2nc(-c3cc4ccccc4oc3=O)cs2)cc1,-3,8,17*,-16,-14,-8,16
COc1ccccc1N(CC(=O)NCCSc1ccccc1)S(C)(=O)=O,-2,15,-1,4,30,-3,nt
COc1ccc(S(=O)(=O)NC2CC2)cc1-n1cnnn1,-26,12,14*,-5,-6,7,8
CNC(=S)N1N=C(c2ccccc2)CC1c1ccccc1Cl (centres undefined),2,11,-1,6,12,17,nt
C=C1CCN([C@@H](CC(C)C)C(=O)O)S(=O)(=O)c2ccccc21,3,4,45*,-2,-6,-5,28
CCC(=NCCc1c(C)[nH]c2ccccc12)C1=C(O)CC(c2ccccc2)CC1=O (centres undefined),-2,-26,0,14,39,3,nt
C[C@H](CO)N1C[C@H](C)[C@@H](CN(C)Cc2ccccc2)Oc2c(NS(=O)(=O)c3cn(C)cn3)cccc2C1=O,14,-1,-1,-1,-18,-4,nt
Cc1cccc(NC(=O)CNC(=O)CSc2nc(N)cc(N)n2)c1C,-19,-5,-1,-7,-5,14,nt
COc1cccc(N(C(=O)c2csnn2)C(C(=O)NC2CCCC2)c2ccccc2)c1 (centres undefined),12,10,-1,1,-17,16,nt
C=CCOC(=O)/C(=C\C=C\c1ccccc1)NC(=O)c1ccccc1,11,1,3,7,11,15,nt
SMILES,APJ antag,Beta2AR agonist,APJ ag,CXCR6 block,EBI2 antag,CCR6 antagonist,APJ ag conf
COc1ccc(/C(N)=N/OC(=O)c2ccc(OC)c([N+](=O)[O-])c2)cc1OC,-72,16,18*,-4,-1,-10,34
N#Cc1cccc(C2CC(OCCF)=CC(=O)O2)c1 (centres undefined),nt,nt,nt,nt,2,nt,nt
CSCCC1NC(=O)N(CC(=O)Nc2ccc3c(c2)OCCO3)C1=O (centres undefined),2,12,-3,-4,-3,7,nt
CC(Oc1ccccc1)C(=O)Nc1nc(-c2ccncc2)cs1 (centres undefined),-18,5,-2,-13,-6,1,nt
COc1ccc(SC[C@H](Cc2ccccc2)N2CC[C@@H](NC(=O)OCc3ccccc3)CCC2=O)cc1,13,-1,-1,13,26,17,nt
Cc1ccc(/C=C/C(=O)N2CCN(S(=O)(=O)c3ccc(C)c(C)c3)CC2)o1,0,9,0,15,26,6,nt
Cc1ccc(Nc2ncnc3ccccc23)cc1,3,4,-3,2,-1,0,nt
COc1cc(/C=C2\SC(=Nc3ccccc3)N(CCc3c[nH]c4ccccc34)C2=O)ccc1OC(C)C(=O)O (centres undefined),-6,19,0,10,23,13,nt
CCc1nc2ccc(C(=O)N3CCN(c4cccc(OC)c4)CC3)cc2nc1CC,10,-2,-4,5,-3,14,nt
O=C(/C=C/c1ccc(Cl)cc1Cl)NCCSc1ccccc1,6,0,-3,-7,25,5,nt
COc1ccc2sc(N(CCCN(C)C)C(=O)c3ccc(S(=O)(=O)N4CCc5ccccc5C4)cc3)nc2c1,-12,31,50*,3,12,-1,34
Cc1ccc(C)c2[nH]c(=O)c(CCNC(=O)c3cc4ccccc4o3)cc12,-16,-9,12*,-8,9,-9,18
CC1=C(C(=O)OCc2ccc3c(c2)OCO3)C(c2ccc(F)cc2)NC(=O)N1 (centres undefined),7,0,29*,4,2,-6,9
CC(=O)[C@H]1[C@H]([C@H](O)[C@H](O)CO)O[C@](O)(C(=O)O)C[C@@H]1O,-32,7,4,1,-1,-5,nt
COc1cc(C2Nc3ccc4ncccc4c3C3=C2C(=O)CCC3)cc(OC)c1OC (centres undefined),-4,-17,-2,-14,7,7,nt
O=C(NNC(=S)Nc1ccccc1)c1ccncc1,-5,-4,-4,-3,-3,6,nt
CN(C)S(=O)(=O)c1ccc(-c2csc(N/N=C/c3ccco3)n2)cc1,-40,25,24*,-2,-44,-14,44*
Cc1cc(C)cc(S(=O)(=O)c2cn(C)c3cc(N4CCN(C)CC4)c(F)cc3c2=O)c1,14,17,38*,6,-5,6,21

# Bioassay records (PubChem)
